In ChEMBL document CHEMBL1649081, “Arylpiperazines for management of benign prostatic hyperplasia: design, synthesis, quantitative structure-activity relationships, and pharmacokinetic studies” (J Med Chem, 2011):
Several values for one entry are separate records, joined by “and”; a condition that tells them apart may be missing. Identical values can stand only once. Activity calls are given as the source filed them. The calls are words filed in the database; no cut-off is given here.

Assays:
[1] = (§1) […] in Sprague-Dawley rat model […] assessed as reduction in prostate weight at 10 mg/k, po administered daily for 21 days measured after 24 hrs post last dose; type: functional
In short: (§2)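 Adult mature Sprague-Dawley rats (n = 5) received an oral 10.0 mg/kg dose as a water/gum acacia suspension daily for 21 days. Controls received vehicle, and a reference antiandrogen served as positive control. At autopsy 24 h after the last dose, prostates were dissected and weighed.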

LNCaP [2] = experiment: Anticancer activity against human LNCAP cells assessed as change in PSA gene expression at 10 umol after 48 hrs by RT-PCR analysis; type: functional
In short: (§3)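 LNCaP cells (androgen-dependent human prostate cancer) were grown in RPMI-1640 with 10% FCS, 100 units/mL penicillin G and 100 μg/mL streptomycin on gelatin-coated plates. They were treated at 10 μmol for 48 h, with flutamide as positive control. PSA is reported as fold change relative to untreated control.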

[3] = target: Estrogen receptor beta (Homo sapiens) (UniProt Q92731); experiment: Induction of ERbeta in human LNCAP cells at 10 umol relative to control; type: cell-based
Chain of Estrogen receptor beta (Homo sapiens) (Q92731 whole entry): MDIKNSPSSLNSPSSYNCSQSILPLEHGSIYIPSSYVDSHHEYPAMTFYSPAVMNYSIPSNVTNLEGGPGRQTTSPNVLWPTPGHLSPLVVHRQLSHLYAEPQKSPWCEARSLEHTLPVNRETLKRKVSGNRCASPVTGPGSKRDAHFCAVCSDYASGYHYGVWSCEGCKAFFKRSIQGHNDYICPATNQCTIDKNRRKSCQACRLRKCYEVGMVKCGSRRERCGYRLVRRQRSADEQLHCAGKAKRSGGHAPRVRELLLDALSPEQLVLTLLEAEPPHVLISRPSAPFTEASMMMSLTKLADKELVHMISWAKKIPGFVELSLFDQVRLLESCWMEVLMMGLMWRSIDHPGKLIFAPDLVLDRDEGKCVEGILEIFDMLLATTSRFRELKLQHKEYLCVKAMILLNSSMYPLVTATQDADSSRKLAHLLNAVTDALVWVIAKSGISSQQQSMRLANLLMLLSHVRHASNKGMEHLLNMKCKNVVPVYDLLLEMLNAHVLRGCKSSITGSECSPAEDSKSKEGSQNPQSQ
In short: (§4)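 LNCaP cells were grown in RPMI-1640 with 10% FCS, penicillin and streptomycin on gelatin-coated plates to 80% confluence, then treated at 10.0 μmol for 24 h, with flutamide as comparator. Total RNA was extracted with Trireagent, and ER-α/ER-β mRNA was measured by real-time PCR. Results are fold change versus control, mean ± SE of three values.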

[4] = target: T1, Estrogen receptor (Homo sapiens) (UniProt P03372); experiment: Induction of ERalpha in human LNCAP cells at 10 umol relative to control; type: cell-based; in short: as §4
T1 sequence (whole entry): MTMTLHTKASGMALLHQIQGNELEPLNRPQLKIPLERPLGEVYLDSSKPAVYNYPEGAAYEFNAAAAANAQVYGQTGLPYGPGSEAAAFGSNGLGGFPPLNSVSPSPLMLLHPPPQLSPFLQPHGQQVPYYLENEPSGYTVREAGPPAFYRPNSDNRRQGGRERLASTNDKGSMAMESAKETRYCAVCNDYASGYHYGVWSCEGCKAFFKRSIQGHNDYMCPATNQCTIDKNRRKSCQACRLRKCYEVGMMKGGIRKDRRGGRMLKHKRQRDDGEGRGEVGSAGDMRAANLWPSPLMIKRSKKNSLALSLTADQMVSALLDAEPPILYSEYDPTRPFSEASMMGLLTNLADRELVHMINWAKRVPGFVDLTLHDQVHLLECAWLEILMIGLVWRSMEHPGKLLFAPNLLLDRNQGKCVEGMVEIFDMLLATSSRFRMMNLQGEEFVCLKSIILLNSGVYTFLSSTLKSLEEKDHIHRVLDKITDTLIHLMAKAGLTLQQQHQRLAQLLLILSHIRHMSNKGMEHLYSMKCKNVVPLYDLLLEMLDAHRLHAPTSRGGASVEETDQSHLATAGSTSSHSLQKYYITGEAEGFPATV

LNCaP [5] = experiment: Anticancer activity against human LNCAP cells assessed as change in PSA gene expression at 10 umol after 48 hrs by RT-PCR analysis relative to control; type: functional; in short: as §3
Cancer cell lines = experiment: as §1; type: functional; in short: as §2
[6] = Mean residence time in Sprague-Dawley rat hypothalamus at 10 mg/kg, po administered as single dose; type: ADME, organism-based; set-up: dose 10 mg/kg, route oral
In short: (§5)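 Male Sprague-Dawley rats were fasted overnight (12-16 h) and given a single oral 10 mg/kg dose, n = 3 per time point. Animals were killed at intervals up to 24 h and serum, prostate and hypothalamus collected; hypothalamus was pooled from three rats. Analysis was by HPLC (0.01 M sodium acetate pH 6.0/acetonitrile 30:70; LLOQ 10 ng/mL), with noncompartmental parameters.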

Serum [7] = experiment: Clearance in Sprague-Dawley rat serum at 10 mg/kg, po administered as single dose; type: ADME, organism-based; set-up: dose 10 mg/kg, route oral; conditions: in vivo; in short: as §5
[8] = Mean residence time in Sprague-Dawley rat prostate gland at 10 mg/kg, po administered as single dose; type: ADME, organism-based; set-up: dose 10 mg/kg, route oral; in short: as §5
[9] = Mean residence time in Sprague-Dawley rat serum at 10 mg/kg, po administered as single dose; type: ADME, organism-based; set-up: dose 10 mg/kg, route oral; in short: as §5
[10] = Ratio of drug level in hypothalamus to prostate in Sprague-Dawley rat at 10 mg/kg, po administered as single dos; type: ADME, organism-based; set-up: dose 10 mg/kg, route oral; conditions: in vivo; in short: as §5
[11] = Ratio of drug level in serum to prostate in Sprague-Dawley rat at 10 mg/kg, po administered as single dos; type: ADME, organism-based, Prostate gland; set-up: dose 10 mg/kg, route oral; conditions: in vivo; in short: as §5
Hypothalamus = experiment: AUC (0 to t) in Sprague-Dawley rat hypothalamus at 10 mg/kg, po administered as single dose; type: ADME, organism-based; set-up: dose 10 mg/kg, route oral; conditions: in vivo; in short: as §5
[12] = AUC (0 to t) in Sprague-Dawley rat prostate gland at 10 mg/kg, po administered as single dose; type: ADME, organism-based; set-up: dose 10 mg/kg, route oral; conditions: in vivo; in short: as §5
[13] = Tmax in Sprague-Dawley rat hypothalamus at 10 mg/kg, po administered as single dose after 2 hrs; type: ADME, organism-based; set-up: dose 10 mg/kg, route oral; in short: as §5
Serum [14] = experiment: AUC (0 to t) in Sprague-Dawley rat serum at 10 mg/kg, po administered as single dose; type: ADME, organism-based; set-up: dose 10 mg/kg, route oral; conditions: in vivo; in short: as §5
[15] = Tmax in Sprague-Dawley rat hypothalamus at 10 mg/kg, po administered as single dose after 1 hr; type: ADME, organism-based; set-up: dose 10 mg/kg, route oral; in short: as §5
[16] = Tmax in Sprague-Dawley rat prostate gland at 10 mg/kg, po administered as single dose after 2 hrs; type: ADME, organism-based; set-up: dose 10 mg/kg, route oral; in short: as §5
[17] = Tmax in Sprague-Dawley rat prostate gland at 10 mg/kg, po administered as single dose after 1 hr; type: ADME, organism-based; set-up: dose 10 mg/kg, route oral; in short: as §5
[18] = Tmax in Sprague-Dawley rat serum at 10 mg/kg, po administered as single dose after 2 hrs; type: ADME, organism-based; set-up: dose 10 mg/kg, route oral; in short: as §5
[19] = Tmax in Sprague-Dawley rat serum at 10 mg/kg, po administered as single dose after 1 hr; type: ADME, organism-based; set-up: dose 10 mg/kg, route oral; in short: as §5
[20] = Cmax in Sprague-Dawley rat hypothalamus at 10 mg/kg, po administered as single dose after 2 hrs; type: ADME, organism-based; set-up: dose 10 mg/kg, route oral; in short: as §5
[21] = Cmax in Sprague-Dawley rat hypothalamus at 10 mg/kg, po administered as single dose after 1 hr; type: ADME, organism-based; set-up: dose 10 mg/kg, route oral; in short: as §5
[22] = Cmax in Sprague-Dawley rat prostate gland at 10 mg/kg, po administered as single dose after 2 hrs; type: ADME, organism-based; set-up: dose 10 mg/kg, route oral; in short: as §5
[23] = Cmax in Sprague-Dawley rat prostate gland at 10 mg/kg, po administered as single dose after 1 hr; type: ADME, organism-based; set-up: dose 10 mg/kg, route oral; in short: as §5
[24] = Cmax in Sprague-Dawley rat serum at 10 mg/kg, po administered as single dose after 2 hrs; type: ADME, organism-based; set-up: dose 10 mg/kg, route oral; in short: as §5
[25] = Cmax in Sprague-Dawley rat serum at 10 mg/kg, po administered as single dose after 1 hr; type: ADME, organism-based; set-up: dose 10 mg/kg, route oral; in short: as §5
[26] = target: Estrogen receptor beta (Homo sapiens) (UniProt Q92731); experiment: Induction of ERbeta in human prostate cells at 10 umol relative to control; type: cell-based
In short: (§6)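 ER-α and ER-β mRNA were measured by real-time PCR in two cell types: primary BPH-derived human stromal cells (passages 4-6; DMEM/Ham's F-12, 10% FCS) and LNCaP cells (RPMI-1640, 10% FCS, gelatin-coated). Cells at 80% confluence were treated with 10.0 μmol for 24 h, then total RNA was extracted. Results are fold change versus control, mean ± SE of three values.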

[27] = target: T1, Estrogen receptor (Homo sapiens); experiment: Induction of ERalpha in human prostate cells at 10 umol relative to control; type: cell-based; in short: as §6

In the case of `O=[N+]([O-])c1ccc(CN2CCN(c3ncccn3)CC2)cc1`, the “inhibition (INH)” value [1] is reported as 15% and 24%.

In the case of `O=[N+]([O-])c1ccc(N2CCN(c3ncccn3)CC2)c(C(F)(F)F)c1`, the “inhibition (INH)” value [1] is reported as 15% and 24%.

In the case of `CC(C)C(=O)Nc1ccc([N+](=O)[O-])c(C(F)(F)F)c1` [FLUTAMIDE], the “inhibition (INH)” value (LNCaP [2]) is reported as 99%, the fold change (FC) [3] is reported as 14 and the fold change (FC) [4] is reported as 11. For the same molecule, the “fold change (FC)” value (LNCaP [5]) was 0.01.

With `O=[N+]([O-])c1cc(C(F)(F)F)ccc1N1CCN(c2ncccn2)CC1` the “inhibition (INH)” value [1] was 15% and 24%.

For `O=C(c1ccc(C(F)(F)F)cc1)N1CCN(c2cccc(C(F)(F)F)c2)CC1`, the “inhibition (INH)” value [1] was 15%.

In the case of `O=[N+]([O-])c1ccc(N2CCN(c3ccccn3)CC2)cc1`, the “inhibition (INH)” value [1] is reported as 15% and 24%.

For `O=[N+]([O-])c1ccc(CN2CCN(c3cccc(Cl)c3)CC2)cc1`, the “inhibition (INH)” value [1] was 15%.

In the case of `O=[N+]([O-])c1ccccc1N1CCN(c2cccc(C(F)(F)F)c2)CC1`, the Activity (Cancer cell lines) is reported as “inactive”.

For `O=C(c1ccccc1)N1CCN(c2ncccn2)CC1`, the “inhibition (INH)” value [1] was 10%.

With `O=C(c1ccccc1)N1CCN(c2cccc(Cl)c2)CC1` the “inhibition (INH)” value [1] was 10%.

Work on `O=[N+]([O-])c1ccc(N2CCN(c3cccc(C(F)(F)F)c3)CC2)c(C(F)(F)F)c1` yielded an MRT [6] of 11.6 h, a CL (Serum [7]) of 0.17 mL/min/kg and an MRT [8] of 11 h. The MRT [9] was 6.97 h, the Ratio [10] was 0.35 and the Ratio [11] was 0.13. The AUC (Hypothalamus) was 2000 ng·h/g, the AUC [12] was 5650 ng·h/g and the Tmax [13] was 2 h. For the same molecule, the AUC (Serum [14]) was 712 ng·h/mL, the Tmax [15] was 1 h and the Tmax [16] was 6 h. The Tmax [17] was 1.5 h, the Tmax [18] was 2 h and the Tmax [19] was 0.5 h. For the same molecule, the Cmax [20] was 124 ng/g, the Cmax [21] was 99.5 ng/g and the Cmax [22] was 365 ng/g. The Cmax [23] was 442 ng/g, the Cmax [24] was 139 ng/mL and the Cmax [25] was 106 ng/mL. The fold change (FC) [26] was 6, the fold change (FC) [27] was 3 and the “inhibition (INH)” value (LNCaP [2]) was 90%. The fold change (FC) [3] was 16, the fold change (FC) [4] was 11 and the “fold change (FC)” value (LNCaP [5]) was 0.106. For the same molecule, the “inhibition (INH)” value [1] was 15% and 24%.

With `O=[N+]([O-])c1ccccc1N1CCN(c2cccc(Cl)c2)CC1` the Activity (Cancer cell lines) was “inactive”.

In the case of `O=[N+]([O-])c1cc(C(F)(F)F)ccc1N1CCN(c2ccccn2)CC1`, the “inhibition (INH)” value [1] is reported as 15%.

In the case of `O=[N+]([O-])c1cc(C(F)(F)F)ccc1N1CCN(c2ccc(F)cc2)CC1`, the “inhibition (INH)” value [1] is reported as 15%.

With `O=[N+]([O-])c1cc(C(F)(F)F)ccc1N1CCN(c2cccc(Cl)c2)CC1` the “inhibition (INH)” value [1] was 15%.

With `O=C(c1ccc(C(F)(F)F)cc1)N1CCN(c2cccc(Cl)c2)CC1` the “inhibition (INH)” value [1] was 10%.

In the case of `O=[N+]([O-])c1ccc(N2CCN(c3cccc(Cl)c3)CC2)c(C(F)(F)F)c1`, the “inhibition (INH)” value [1] is reported as 15% and 24%.

With `O=[N+]([O-])c1ccc(N2CCN(c3ccc(F)cc3)CC2)c(C(F)(F)F)c1` the “inhibition (INH)” value [1] was 15% and 24%.

In the case of `O=[N+]([O-])c1ccc(N2CCN(c3ccccn3)CC2)c(C(F)(F)F)c1`, the “inhibition (INH)” value [1] is reported as 15% and 24%.

With `O=C(c1ccc(C(F)(F)F)cc1)N1CCN(c2ccccn2)CC1` the “inhibition (INH)” value [1] was 15%.

With `O=C(c1ccccc1[N+](=O)[O-])N1CCN(c2cccc(C(F)(F)F)c2)CC1` the “inhibition (INH)” value [1] was 15%.

With `O=C(c1ccccc1)N1CCN(c2cccc(C(F)(F)F)c2)CC1` the “inhibition (INH)” value [1] was 15%.

With `O=C(c1ccccc1)N1CCN(c2ccccn2)CC1` the “inhibition (INH)” value [1] was 10%.

In the case of `O=[N+]([O-])c1cc(C(F)(F)F)ccc1N1CCN(c2cccc(C(F)(F)F)c2)CC1`, the “inhibition (INH)” value [1] is reported as 15% and 24%.

For `O=[N+]([O-])c1ccc(CN2CCN(c3ccccn3)CC2)cc1`, the “inhibition (INH)” value [1] was 15%.

With `O=C(c1ccccc1[N+](=O)[O-])N1CCN(c2ccccn2)CC1` the “inhibition (INH)” value [1] was 15%.

For `O=[N+]([O-])c1ccc(CN2CCN(c3cccc(C(F)(F)F)c3)CC2)cc1`, the “inhibition (INH)” value [1] was 15%.

In the case of `O=[N+]([O-])c1ccccc1N1CCN(c2ccccn2)CC1`, the “inhibition (INH)” value [1] is reported as 15%.
